Results on ten compounds are retold here after ChEMBL document CHEMBL1165965, “Synthesis and structure-activity relationships of 1,2,3,4-tetrahydropyrido[2,3-b]pyrazines as potent and selective inhibitors of the anaplastic lymphoma kinase” (Bioorg Med Chem, 2010).

The target in assay [1] is T1, Serine/threonine-protein kinase LATS2 (Homo sapiens) (UniProt Q9NRM7).
T1 sequence (whole entry): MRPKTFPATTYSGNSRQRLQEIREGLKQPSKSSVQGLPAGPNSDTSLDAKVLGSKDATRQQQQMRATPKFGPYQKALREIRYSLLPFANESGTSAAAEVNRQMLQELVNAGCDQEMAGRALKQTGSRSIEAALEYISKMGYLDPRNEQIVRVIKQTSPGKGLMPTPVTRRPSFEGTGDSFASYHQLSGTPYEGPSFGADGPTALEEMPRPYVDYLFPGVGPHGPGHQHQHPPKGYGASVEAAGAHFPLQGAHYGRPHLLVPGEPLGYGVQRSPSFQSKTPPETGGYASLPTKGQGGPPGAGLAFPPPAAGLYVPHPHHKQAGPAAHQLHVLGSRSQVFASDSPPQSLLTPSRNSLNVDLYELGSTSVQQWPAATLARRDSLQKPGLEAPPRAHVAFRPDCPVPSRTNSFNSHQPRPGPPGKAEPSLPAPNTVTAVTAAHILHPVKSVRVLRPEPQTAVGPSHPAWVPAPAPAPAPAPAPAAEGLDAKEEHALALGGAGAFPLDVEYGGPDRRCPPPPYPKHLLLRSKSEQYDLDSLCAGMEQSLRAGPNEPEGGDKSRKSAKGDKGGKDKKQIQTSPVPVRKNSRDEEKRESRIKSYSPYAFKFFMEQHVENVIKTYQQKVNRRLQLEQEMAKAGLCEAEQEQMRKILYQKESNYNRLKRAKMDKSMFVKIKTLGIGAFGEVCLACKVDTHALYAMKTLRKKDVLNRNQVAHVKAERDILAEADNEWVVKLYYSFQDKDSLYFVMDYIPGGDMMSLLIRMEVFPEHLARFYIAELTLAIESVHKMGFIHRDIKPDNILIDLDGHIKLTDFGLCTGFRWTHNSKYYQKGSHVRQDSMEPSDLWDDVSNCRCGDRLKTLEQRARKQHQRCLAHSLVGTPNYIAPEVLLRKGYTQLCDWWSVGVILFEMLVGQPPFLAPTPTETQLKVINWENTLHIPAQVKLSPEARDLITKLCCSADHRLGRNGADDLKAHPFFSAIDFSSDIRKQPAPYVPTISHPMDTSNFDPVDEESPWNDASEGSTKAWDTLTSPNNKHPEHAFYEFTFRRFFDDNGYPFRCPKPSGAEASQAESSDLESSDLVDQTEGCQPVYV
In words: Inhibition of LATS2 at 1 uM.

The target in assay [2] is MAP kinase-interacting serine/threonine-protein kinase 2 (Homo sapiens) (UniProt Q9HBH9). The assay can be described thus: Inhibition of MKNK2 at 1 uM. The method, boiled down:
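Kinase-panel screen using KINOMEscan technology, with 250–400 kinases per panel. Each compound was tested at a single concentration, and inhibition of each kinase was recorded. Selectivity was summarised as S(90), the fraction of kinases inhibited by more than 90%.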

Assay [3] deals with Serine/threonine-protein kinase SIK3 (Homo sapiens) (UniProt Q9Y2K2). The assay can be described thus: Inhibition of QSK at 1 uM.
For assay [4], the target named is Activated CDC42 kinase 1 (Homo sapiens) (UniProt Q07912). In words: Inhibition of TNK2 at 1 uM. The method, boiled down:
(§1)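 Single-concentration screen on the Ambit KINOMEscan platform, run against a panel of 250–400 kinases. Per-kinase inhibition was also summarized as S(90), the fraction of kinases inhibited by more than 90%.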

The target of assay [5] is Tyrosine-protein kinase ABL2 (Homo sapiens) (UniProt P42684). The assay can be described thus: Inhibition of ABL2 at 1 uM. The gist of the method: (§2)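 Ambit KINOMEscan screen at a single concentration across a 250–400 kinase panel, recorded as percent inhibition. Selectivity was expressed as S(90), the fraction of kinases inhibited >90%.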
Assay [6] concerns the target Tyrosine-protein kinase receptor UFO (Homo sapiens) (UniProt P30530). In words: Inhibition of AXL at 1 uM. The gist of the method:
as §2

Assay [7] addresses Dual specificity protein kinase CLK2 (Homo sapiens) (UniProt P49760). In words: Inhibition of CLK2 at 1 uM. The gist of the method: as §2
The subject of assay [8] is Epidermal growth factor receptor (Homo sapiens), P00533 [L858R]. In words: Inhibition of EGFR L858R mutant at 1 uM. The format is protein assay. The gist of the method:
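Single-concentration screen using Ambit Bioscience KINOMEscan technology across a panel of 250–400 kinases. Per-kinase inhibition from this screen was summarized as S(90), the fraction of kinases inhibited by more than 90%.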

The target of assay [9] is Vascular endothelial growth factor receptor 3 (Homo sapiens) (UniProt P35916). In words: Inhibition of FLT4 at 1 uM. The gist of the method:
as §1

Chain of Tyrosine-protein kinase receptor UFO (Homo sapiens) (P30530 whole entry): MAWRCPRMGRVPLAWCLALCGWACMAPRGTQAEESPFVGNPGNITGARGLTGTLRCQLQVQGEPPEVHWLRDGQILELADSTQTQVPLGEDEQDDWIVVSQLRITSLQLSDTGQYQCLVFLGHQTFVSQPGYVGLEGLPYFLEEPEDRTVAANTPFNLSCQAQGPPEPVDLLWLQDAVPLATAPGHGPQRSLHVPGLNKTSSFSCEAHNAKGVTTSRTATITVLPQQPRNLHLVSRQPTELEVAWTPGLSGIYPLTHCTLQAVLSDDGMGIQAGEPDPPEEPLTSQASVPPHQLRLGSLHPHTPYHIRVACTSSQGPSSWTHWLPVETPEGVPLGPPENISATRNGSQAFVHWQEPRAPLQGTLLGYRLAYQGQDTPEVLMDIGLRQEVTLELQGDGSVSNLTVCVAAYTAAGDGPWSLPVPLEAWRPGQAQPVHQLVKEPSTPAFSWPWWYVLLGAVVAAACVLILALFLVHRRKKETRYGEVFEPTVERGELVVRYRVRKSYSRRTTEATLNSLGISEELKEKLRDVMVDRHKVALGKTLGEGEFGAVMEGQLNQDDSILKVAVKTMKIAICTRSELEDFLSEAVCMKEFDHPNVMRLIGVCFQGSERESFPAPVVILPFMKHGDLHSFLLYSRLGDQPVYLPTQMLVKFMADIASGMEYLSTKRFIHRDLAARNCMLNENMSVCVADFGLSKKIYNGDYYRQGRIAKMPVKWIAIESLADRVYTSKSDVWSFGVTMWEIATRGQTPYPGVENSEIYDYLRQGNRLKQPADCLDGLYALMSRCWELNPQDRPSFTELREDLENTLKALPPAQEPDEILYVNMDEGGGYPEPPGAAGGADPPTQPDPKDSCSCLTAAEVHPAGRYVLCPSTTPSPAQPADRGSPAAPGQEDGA
Chain of Vascular endothelial growth factor receptor 3 (Homo sapiens) (P35916 whole entry): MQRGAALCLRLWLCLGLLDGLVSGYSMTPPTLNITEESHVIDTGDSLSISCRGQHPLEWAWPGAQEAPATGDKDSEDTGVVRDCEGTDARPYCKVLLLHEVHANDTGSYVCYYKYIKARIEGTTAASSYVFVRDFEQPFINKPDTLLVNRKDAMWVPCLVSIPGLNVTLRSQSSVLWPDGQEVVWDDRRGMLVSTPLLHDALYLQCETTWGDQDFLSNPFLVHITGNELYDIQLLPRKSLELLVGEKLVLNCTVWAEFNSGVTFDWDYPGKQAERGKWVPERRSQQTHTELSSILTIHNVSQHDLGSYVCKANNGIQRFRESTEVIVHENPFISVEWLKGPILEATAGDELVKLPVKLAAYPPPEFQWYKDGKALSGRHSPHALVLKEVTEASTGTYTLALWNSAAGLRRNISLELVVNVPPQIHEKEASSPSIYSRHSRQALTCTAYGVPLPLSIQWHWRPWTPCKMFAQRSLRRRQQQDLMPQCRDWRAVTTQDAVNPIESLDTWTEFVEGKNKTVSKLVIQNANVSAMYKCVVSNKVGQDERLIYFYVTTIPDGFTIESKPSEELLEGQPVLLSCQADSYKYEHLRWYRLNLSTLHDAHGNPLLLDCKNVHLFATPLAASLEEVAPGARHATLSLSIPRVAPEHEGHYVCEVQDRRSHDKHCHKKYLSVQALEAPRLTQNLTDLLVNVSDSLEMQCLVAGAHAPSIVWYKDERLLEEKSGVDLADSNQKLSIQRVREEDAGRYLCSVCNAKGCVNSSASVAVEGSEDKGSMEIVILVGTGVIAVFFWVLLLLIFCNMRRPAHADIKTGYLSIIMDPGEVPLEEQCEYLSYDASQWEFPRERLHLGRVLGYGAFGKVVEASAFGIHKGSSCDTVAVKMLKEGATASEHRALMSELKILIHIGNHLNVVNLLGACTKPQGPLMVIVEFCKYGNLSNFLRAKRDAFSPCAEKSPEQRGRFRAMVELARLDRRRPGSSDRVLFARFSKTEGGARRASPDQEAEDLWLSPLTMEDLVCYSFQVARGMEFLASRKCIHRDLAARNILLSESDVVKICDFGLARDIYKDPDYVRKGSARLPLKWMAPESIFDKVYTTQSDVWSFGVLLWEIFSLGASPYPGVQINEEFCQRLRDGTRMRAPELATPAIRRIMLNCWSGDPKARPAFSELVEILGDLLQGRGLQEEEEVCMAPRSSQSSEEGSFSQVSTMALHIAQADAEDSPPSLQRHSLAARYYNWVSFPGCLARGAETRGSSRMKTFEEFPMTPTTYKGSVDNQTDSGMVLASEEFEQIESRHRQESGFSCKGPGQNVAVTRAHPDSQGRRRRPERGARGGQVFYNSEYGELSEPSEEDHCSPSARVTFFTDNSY
Chain of Dual specificity protein kinase CLK2 (Homo sapiens) (P49760 whole entry, looked up): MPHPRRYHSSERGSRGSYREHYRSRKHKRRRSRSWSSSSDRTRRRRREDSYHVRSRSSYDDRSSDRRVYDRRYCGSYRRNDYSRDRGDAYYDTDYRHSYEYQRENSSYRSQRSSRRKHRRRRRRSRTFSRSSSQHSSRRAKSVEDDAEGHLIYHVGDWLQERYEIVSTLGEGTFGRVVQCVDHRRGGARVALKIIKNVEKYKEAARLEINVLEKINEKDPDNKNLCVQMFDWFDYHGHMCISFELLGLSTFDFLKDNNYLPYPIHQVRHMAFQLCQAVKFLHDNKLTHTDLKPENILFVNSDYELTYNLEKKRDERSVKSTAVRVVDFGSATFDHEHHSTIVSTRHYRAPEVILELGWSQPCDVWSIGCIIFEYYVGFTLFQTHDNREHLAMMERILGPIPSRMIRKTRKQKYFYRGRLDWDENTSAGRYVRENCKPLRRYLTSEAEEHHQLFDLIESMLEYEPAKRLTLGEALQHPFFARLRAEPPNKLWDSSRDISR
Chain of Activated CDC42 kinase 1 (Homo sapiens) (Q07912 whole entry, looked up): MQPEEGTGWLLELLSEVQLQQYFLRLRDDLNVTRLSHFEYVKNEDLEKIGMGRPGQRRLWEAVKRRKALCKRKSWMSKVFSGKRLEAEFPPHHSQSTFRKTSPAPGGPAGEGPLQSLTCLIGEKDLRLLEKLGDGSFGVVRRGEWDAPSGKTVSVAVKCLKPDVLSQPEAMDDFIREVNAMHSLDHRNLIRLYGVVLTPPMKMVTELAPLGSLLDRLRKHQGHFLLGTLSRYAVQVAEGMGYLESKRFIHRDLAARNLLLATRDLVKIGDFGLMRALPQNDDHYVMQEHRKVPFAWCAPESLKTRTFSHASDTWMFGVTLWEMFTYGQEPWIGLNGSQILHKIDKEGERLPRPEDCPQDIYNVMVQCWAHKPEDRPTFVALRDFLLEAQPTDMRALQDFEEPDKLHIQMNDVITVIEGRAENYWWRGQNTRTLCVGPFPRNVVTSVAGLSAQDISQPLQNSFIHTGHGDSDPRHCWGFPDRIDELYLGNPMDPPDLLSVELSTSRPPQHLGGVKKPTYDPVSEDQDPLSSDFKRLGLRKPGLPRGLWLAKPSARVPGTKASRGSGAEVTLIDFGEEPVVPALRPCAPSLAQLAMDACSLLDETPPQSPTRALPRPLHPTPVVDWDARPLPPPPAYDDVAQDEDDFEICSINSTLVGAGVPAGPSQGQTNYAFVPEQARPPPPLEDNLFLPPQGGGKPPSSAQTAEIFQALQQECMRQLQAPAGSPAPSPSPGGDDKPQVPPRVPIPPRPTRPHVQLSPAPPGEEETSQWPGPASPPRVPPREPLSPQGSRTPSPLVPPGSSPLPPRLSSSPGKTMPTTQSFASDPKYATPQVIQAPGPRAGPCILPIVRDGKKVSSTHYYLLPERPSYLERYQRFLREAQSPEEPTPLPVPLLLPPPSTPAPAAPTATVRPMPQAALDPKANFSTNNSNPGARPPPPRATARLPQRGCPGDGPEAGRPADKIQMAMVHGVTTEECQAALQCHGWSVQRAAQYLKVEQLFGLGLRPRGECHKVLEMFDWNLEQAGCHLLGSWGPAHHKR
Chain of MAP kinase-interacting serine/threonine-protein kinase 2 (Homo sapiens) (Q9HBH9 whole entry, looked up): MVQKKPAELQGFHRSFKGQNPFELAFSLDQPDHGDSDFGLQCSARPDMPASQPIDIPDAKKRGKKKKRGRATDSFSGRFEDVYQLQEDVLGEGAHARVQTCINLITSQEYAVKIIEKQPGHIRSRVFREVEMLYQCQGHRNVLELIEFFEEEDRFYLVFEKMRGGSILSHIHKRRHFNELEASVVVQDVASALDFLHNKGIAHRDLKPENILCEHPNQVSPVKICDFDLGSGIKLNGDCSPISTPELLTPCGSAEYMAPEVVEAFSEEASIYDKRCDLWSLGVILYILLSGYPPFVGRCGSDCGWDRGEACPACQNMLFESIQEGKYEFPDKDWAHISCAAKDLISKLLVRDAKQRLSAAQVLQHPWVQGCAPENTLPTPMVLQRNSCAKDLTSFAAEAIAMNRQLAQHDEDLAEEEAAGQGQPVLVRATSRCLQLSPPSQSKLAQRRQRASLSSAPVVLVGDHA

A word on the inhibition: it is the percentage by which the read-out fell short of the control. The low end stands for a weak effect, the high end for a strong effect. `FC(F)(F)c1ccc(Cl)cc1CN1CCNc2ncc(-c3ccnc(N4CCNCC4)c3)cc21`: the inhibition is less than 50% in assay [1]; less than 50% in [2]; less than 50% in assay [3]; 99% in [4]; less than 50% in assay [5]; less than 50% in assay [6]. For the same compound, the inhibition in assay [7], in assay [8] and in assay [9] was less than 50% in each case.
Turning to `CN1CCN(c2ccc(-c3cnc4c(c3)N(Cc3cc(Cl)ccc3Cl)CCN4)cn2)CC1`, the inhibition was less than 50% in assay [1]; less than 50% in [2]; less than 50% in [3]; 88% in assay [4]; less than 50% in assay [5]; less than 50% in assay [6]. Further, the inhibition in assay [7], in assay [8] and in assay [9] was less than 50% throughout.
As to `COC1CCN(C(=O)c2ccc(-c3cnc4c(c3)N(Cc3cc(Cl)ccc3C(F)(F)F)CCN4)cc2)CC1`, the inhibition in [2] was less than 50%; in assay [4] it was 97.2%; in assay [5] it was less than 50%; in assay [6], less than 50%; in assay [7], less than 50%; in [8], less than 50%. The compound also displayed an inhibition in assay [9] of less than 50%.
Turning to `O=C(c1ccc(-c2cnc3c(c2)N(Cc2cc(Cl)ccc2C(F)(F)F)CCN3)cc1)N1CCCCC1`, the inhibition in [2] was less than 50%; in assay [4] it was 93.2%; in assay [5], less than 50%; in assay [6], less than 50%; in assay [7] it was less than 50%; in assay [8], less than 50%. The inhibition in assay [9] is less than 50%.
In the case of `O=C(O)c1ccc(-c2cnc3c(c2)N(Cc2cc(Cl)ccc2C(F)(F)F)CCN3)cc1`, the inhibition is less than 50% in assay [2]; 97.4% in [4]; less than 50% in assay [5]; less than 50% in assay [6]; less than 50% in [7]; less than 50% in assay [8]. Moreover, the inhibition in [9] was less than 50%.
As to `CN1CCN(c2ccc(-c3cnc4c(c3)N(Cc3cc(F)ccc3F)CCN4)cn2)CC1`, the inhibition in assay [1] was less than 50%; in [2], less than 50%; in [3] it was less than 50%; in assay [4], 79%; in [5] it was less than 50%; in [6], less than 50%. In addition, the inhibition in [7], in assay [8] and in [9] was less than 50% in each case.
For the compound `O=C(c1ccc(-c2cnc3c(c2)N(Cc2cc(Cl)ccc2C(F)(F)F)CCN3)cc1)N1CCC(N2CCCC2)CC1`, the inhibition in assay [2] is less than 50%; in assay [4], 99.8%; in [5], 75.9%; in [6], 93%; in [7], less than 50%; in assay [8] it was less than 50%. Besides, the inhibition in [9] amounted to 84.5%.
In the case of `CN1CCN(c2ccc(-c3cnc4c(c3)N(Cc3c(F)ccc(F)c3Cl)CCN4)cn2)CC1`, the inhibition in assay [1] is less than 50%; in assay [2] it was less than 50%; in [3], less than 50%; in [4], 85%; in assay [5], 83%; in [6], less than 50%. Also, the inhibition in assay [7], in [8] and in [9] was less than 50% throughout.
For the compound `CC(=O)N1CCN(c2cc(-c3cnc4c(c3)N(Cc3cc(Cl)ccc3C(F)(F)F)CCN4)ccn2)CC1`, the inhibition in [1] is less than 50%; in assay [2], less than 50%; in [3], less than 50%; in assay [4] it was 99%; in assay [5], less than 50%; in assay [6], less than 50%. For the same compound, the inhibition in [7], in assay [8] and in [9] was less than 50% throughout.
As to `CN1CCN(c2ccc(-c3cnc4c(c3)N(Cc3cc(Cl)ccc3C(F)(F)F)CCN4)cn2)CC1`, the inhibition in assay [1] is less than 50%; in [2] it was less than 50%; in assay [3], less than 50%; in assay [4] it was 98%; in assay [5], less than 50%; in [6], less than 50%. Further, the inhibition in [7], in assay [8] and in [9] was less than 50% throughout.
